Tests used:
[1] = target: T1, Neutrophil elastase (Homo sapiens, UniProt P08246); assay: Binding affinity against human leukocyte elastase was determined
T1 sequence (P08246 whole entry): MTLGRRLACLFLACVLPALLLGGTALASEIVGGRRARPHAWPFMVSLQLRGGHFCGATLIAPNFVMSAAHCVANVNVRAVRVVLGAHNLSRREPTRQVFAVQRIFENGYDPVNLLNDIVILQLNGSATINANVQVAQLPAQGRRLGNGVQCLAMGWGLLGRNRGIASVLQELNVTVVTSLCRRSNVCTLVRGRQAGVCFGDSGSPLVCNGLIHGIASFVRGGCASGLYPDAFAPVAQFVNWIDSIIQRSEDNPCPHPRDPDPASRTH
Method in brief: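 Elastase purified from human leukocytes and assayed by the progress-curve method. Enzyme turnover of a fluorogenic coumarin substrate at about 0.04 Km served as a probe of free enzyme. Buffer was 25 mM K+ HEPES, 1 M NaCl, 0.1% Brij 35, pH 7.8, 25 °C. Read-out was fluorescence at 400 nm excitation and 505 nm emission.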

[2] = target: T2, Neutrophil elastase (Homo sapiens) (UniProt P08246); assay: Rate of deacylation by human leukocyte elastase
T2 sequence (whole entry): T1 sequence (P08246 whole entry)
Method in brief: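 Otherwise, acyl enzyme was prepared and isolated on Sephadex G-25 at low pH. Deacylation was followed as the return of activity after dilution into assay buffer containing fluorogenic substrate.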

[3] = target: T2, Neutrophil elastase (Homo sapiens)

Row | SMILES | Ki [1] | k off [2] | k1 [3]
1 | CCCCNc1nc2ccccc2c(=O)o1 | 84 nM |  | 
2 | CCCCNc1nc2cccc(C)c2c(=O)o1 | 23 nM |  | 
3 | Nc1nc2ccccc2c(=O)o1 | 63000 nM |  | 
4 | Cc1cccc2nc(NC(C)C)oc(=O)c12 | 1.5 nM |  | 
5 | CCNc1nc2ccccc2c(=O)o1 | 51 nM |  | 
6 | CCCNc1nc2ccccc2c(=O)o1 | 91 nM |  | 
7 | CNc1nc2ccccc2c(=O)o1 | 6900 nM |  | 
8 | CCc1cccc2nc(N)oc(=O)c12 | 5100 nM |  | 
9 | CCNc1nc2cccc(C)c2c(=O)o1 | 34 nM |  | 
10 | CCCCCCNc1nc2ccccc2c(=O)o1 | 3600 nM |  | 
11 | CCCCNc1nc2cccc(CC)c2c(=O)o1 | 4.2 nM | 0.00053 s⁻¹ | 130000 M⁻¹ s⁻¹
12 | CCC(C)Nc1nc2ccccc2c(=O)o1 (centres undefined) | 43 nM |  | 
13 | CNc1nc2cccc(C)c2c(=O)o1 | 31000 nM | 0.15 s⁻¹ | 4800 M⁻¹ s⁻¹
14 | CC(C)Nc1nc2ccccc2c(=O)o1 | 52 nM | 0.003 s⁻¹ | 59000 M⁻¹ s⁻¹
15 | CCCNc1nc2cccc(C)c2c(=O)o1 | 6 nM | 0.00034 s⁻¹ | 56000 M⁻¹ s⁻¹
16 | CCc1cccc2nc(NC(C)C)oc(=O)c12 | 0.94 nM |  | 

From ChEMBL document CHEMBL1123706, “Design of alternate substrate inhibitors of serine proteases. Synergistic use of alkyl substitution to impede enzyme-catalyzed deacylation” (J Med Chem, 1987)
